In test [1] the test system is Plasmodium falciparum. Nature of the test: Antimalarial activity as inhibition of chloroquine-resistant Plasmodium falciparum mediated mice (Mus musculus) hemoglobin hydrolysis at 5 mM after 18 hrs. Set-up: scale not given: the % may be the effect or the level left. The format is functional. The method in brief:
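Parasite extract was incubated with native mouse haemoglobin, GSH (10 mM as added) and 0.2 M acetate buffer pH 5.4, with inhibitors added in DMSO, at 37 °C for 18 h. Reactions were stopped with reducing sample buffer and run on SDS-PAGE. Digestion was scored by densitometry of the 14 kDa globin band against a DMSO control, as intensity/mm2 ± SD.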

Test [2] has as its system Plasmodium falciparum. Nature of the test: Antimalarial activity as parasite development after 48 hrs against chloroquine-sensitive Plasmodium falciparum W2 by FACS analysis. The format is functional, organism-based. Particulars: W2, 48 h, in the assay text read “chloroquine-resistant” for “chloroquine-sensitive”. The method in brief:
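Sorbitol-synchronized ring-stage P. falciparum W2, started at 0.1% parasitemia, grown in RPMI-1640 with 10% human serum under 3% O2/6% CO2/91% N2. Inhibitors were added from 1000× DMSO stocks for 48 h with no medium change. Cells were fixed in 1% formaldehyde/PBS pH 7.4 for 48 h at room temperature, then stained with 1 nM YOYO in 0.1% Triton X-100/PBS. Nucleated erythrocytes were counted by flow cytometry. IC50 came from nonlinear fits of % control parasitemia against concentration, duplicate experiments.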
Background: Flow cytometry measures light scatter and fluorescence of single cells or particles in a stream.

Test [3] addresses T1, Histidine-rich protein PFHRP-II (Plasmodium falciparum) (UniProt P05227).
T1 sequence (whole entry): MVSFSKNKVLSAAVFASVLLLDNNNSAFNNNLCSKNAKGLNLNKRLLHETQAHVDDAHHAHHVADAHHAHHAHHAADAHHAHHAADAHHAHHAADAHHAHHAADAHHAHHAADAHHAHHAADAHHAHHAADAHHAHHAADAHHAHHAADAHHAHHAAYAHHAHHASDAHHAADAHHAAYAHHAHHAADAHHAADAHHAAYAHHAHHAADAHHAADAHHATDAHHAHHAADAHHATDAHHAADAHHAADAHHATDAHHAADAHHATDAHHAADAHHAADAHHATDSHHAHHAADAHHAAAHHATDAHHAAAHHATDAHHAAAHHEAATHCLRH
Briefly: Inhibition of acetate buffer-induced hemozoin formation at 1.25 to 25 mM/well after 48 hrs. Set-up: scale not given: the % may be the effect or the level left. The format is functional. The method in brief:
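Hemin chloride solution (4 mM, in DMSO) was mixed in triplicate with compounds in DMSO at final 1.25–25 per well. Controls were water or DMSO. Reaction was started with 0.2 M acetate buffer pH 4.4 and run at 37 °C for 48 h. Pellets were centrifuged, washed twice with DMSO, dissolved in 0.2 N NaOH, diluted 1:2 in 0.1 N NaOH, and absorbance read at 405 nm.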

The test system of test [4] is Plasmodium berghei. Nature of the test: Antimalarial activity as survival in Peter's assay at day 4 against Plasmodium berghei ANKA infected in NIH mice (Mus musculus) at 20 mg/kg intraperitoneal dose 2 hrs post infection then daily over 4 days.
The test system of test [5] is Plasmodium berghei. Briefly: Antimalarial activity as reduced parasitaemia at day 4 in Peter's assay against Plasmodium berghei ANKA infected in NIH mice (Mus musculus) at 20 mg/kg intraperitoneal dose 2 hrs post infection then daily over 4 days. The format is functional. Set-up: scale not given: the % may be the effect or the level left. In outline:
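NIH mice (18–23 g) were infected i.p. with 10^6 P. berghei-infected red cells. Compound was dissolved in DMSO (0.1 M), diluted in 2% saline–Tween 20, and given at 20 mg/kg i.p. once daily for 4 days, starting 2 h after infection. Day-4 parasitemia was read from Giemsa-stained smears as % of untreated controls. Survival was also recorded. Analysis used one-way ANOVA and t-tests.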

Test [6] relates to Plasmodium berghei. Nature of the test: Antimalarial activity as reduced parasitaemia at day 4 in Peter's assay against Plasmodium berghei ANKA infected in NIH mice (Mus musculus) at 25 mg/kg intraperitoneal dose 2 hrs post infection then daily for 4 days. Type of test: functional. Set-up: scale not given: the % may be the effect or the level left. In outline: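 Chloroquine reference arm: NIH mice (18–23 g) were infected i.p. with 10^6 P. berghei-infected red cells and given 25 mg/kg once daily for 4 days, starting 2 h post-infection. Day-4 parasitemia was counted on Giemsa-stained smears, expressed relative to untreated controls, with survival recorded.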

The subject of test [7] is Plasmodium berghei. Briefly: Antimalarial activity as survival at day 4 in Peter's assay against Plasmodium berghei ANKA infected NIH mice (Mus musculus) at 25 mg/kg intraperitoneal dose 2 hrs post infection then daily for 4 days. Type of test: functional. The method in brief:
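NIH mice (18–23 g) were infected i.p. with 10^6 P. berghei-infected erythrocytes. Dosing started 2 h later, i.p. once daily for 4 days, with compounds at 20 mg/kg and chloroquine at 25 mg/kg, from 0.1 M DMSO stocks diluted in 2% saline–Tween 20. Day-4 parasitaemia was read from Giemsa smears as % of untreated control, and survival as % of mice. Analysis used one-way ANOVA and t-tests.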

Bounds are passed on as bounds.

A word on the IC50: it is the concentration that gives 50% inhibition. Turning to `N#Cc1ccc(/C=C(\Cl)S(=O)(=O)c2ccccc2)cc1`, the Activity in the test on Plasmodium falciparum [1] was 44.73%; in test [3], less than 5%. This compound also showed an IC50 with Plasmodium falciparum [2] of more than 10000 nM.

In the test with Plasmodium falciparum [1], `CC(=O)N[C@@H](CC(C)C)C(=O)N[C@@H](CC(C)C)C(=O)N[C@H](C=O)CCCNC(=N)N` [LEUPEPTIN] came in with an Activity of 89.75%.

Consider `O=S(=O)(/C(Cl)=C/c1ccc(F)cc1)c1ccccc1`, for which the Activity was 52.72% in the test with Plasmodium falciparum [1] and less than 5% in test [3]. The compound further had an IC50 in the test with Plasmodium falciparum [2] of more than 10000 nM.

In the case of `O=S(=O)(/C(Cl)=C/c1ccc(Cl)c(Cl)c1)c1ccccc1`, the Activity is 95.04% with Plasmodium falciparum [1], 50% with Plasmodium berghei [4], 13.4% in the test on Plasmodium berghei [5] and less than 5% in test [3]. The IC50 in the test on Plasmodium falciparum [2] was 59 nM.

For `O=[N+]([O-])c1ccc(/C=C(\Cl)S(=O)(=O)c2ccccc2)cc1`, the Activity in the test on Plasmodium falciparum [1] is 79.19%; in test [3] it was less than 5%. This compound registered an IC50 in the test with Plasmodium falciparum [2] of 73 nM.

Take `CCN(CC)CCCC(C)Nc1ccnc2cc(Cl)ccc12` (stereo not drawn) [CHLOROQUINE]: the Activity in the test with Plasmodium berghei [6] is 3%; in the test on Plasmodium falciparum [1], 26.92%; with Plasmodium berghei [7], 30 days; in test [3], 84.2%.

For `O=S(=O)(/C(Cl)=C/c1ccccc1)c1ccccc1`, the Activity is 59.33% in the test with Plasmodium falciparum [1] and less than 5% in test [3]. This compound came in with an IC50 in the test with Plasmodium falciparum [2] of more than 10000 nM.

Turning to `O=S(=O)(/C(Cl)=C/c1ccccc1Cl)c1ccccc1`, the Activity is 65.81% with Plasmodium falciparum [1] and less than 5% in test [3]. The compound further yielded a 50% inhibitory concentration (IC50) in the test with Plasmodium falciparum [2] of more than 10000 nM.

As to `O=S(=O)(/C(Cl)=C/c1ccc(Cl)cc1Cl)c1ccccc1`, the Activity in the test with Plasmodium falciparum [1] is 75.3%; in test [3] it was less than 5%. In addition, in the test on Plasmodium falciparum [2], the IC50 turned out to be 960 nM.

Turning to `O=S(=O)(/C(Cl)=C/c1cccc2ccccc12)c1ccccc1`, the Activity in the test with Plasmodium falciparum [1] was 76.69%; in test [3] it was less than 5%. In the test with Plasmodium falciparum [2], this compound showed an IC50 of 75 nM.

In the case of `O=S(=O)(/C(Cl)=C/c1ccc(Cl)cc1)c1ccccc1`, the Activity was 74.92% in the test on Plasmodium falciparum [1] and less than 5% in test [3]. In the test with Plasmodium falciparum [2], this compound gave a 50% inhibitory concentration (IC50) of 83 nM.

For `COc1cc(/C=C(\Cl)S(=O)(=O)c2ccccc2)cc(OC)c1OC`, the Activity (in the test with Plasmodium falciparum [1]; in test [3]) was less than 5% throughout. In addition, the midpoint of inhibition with Plasmodium falciparum [2], the IC50, lay at 10000 nM.

For `O=S(=O)(/C(Cl)=C/c1cc2ccccc2nc1Cl)c1ccccc1`, the Activity was 28.49% in the test with Plasmodium falciparum [1] and less than 5% in test [3]. The compound further yielded an IC50 in the test with Plasmodium falciparum [2] of 25 nM.

On to `O=S(=O)(/C(Cl)=C/c1ccc2c(c1)OCO2)c1ccccc1`, for which the Activity in the test with Plasmodium falciparum [1] is 37.34%; in test [3], less than 5%. Besides, the IC50 with Plasmodium falciparum [2] came to 53 nM.

On to `COc1cc(OC)c(/C=C(\Cl)S(=O)(=O)c2ccccc2)c(OC)c1`, for which the Activity (in the test on Plasmodium falciparum [1]; in test [3]) was less than 5% in each case. This compound also gave an IC50 with Plasmodium falciparum [2] of 10000 nM.

In the case of `COc1cc(OC)c(OC)cc1/C=C(\Cl)S(=O)(=O)c1ccccc1`, the Activity with Plasmodium falciparum [1] is 11.07%; in test [3] it was less than 5%. The compound also had an IC50 in the test with Plasmodium falciparum [2] of more than 10000 nM.

For the compound `O=S(=O)(/C(Cl)=C/c1ccc2ccccc2c1)c1ccccc1`, the Activity with Plasmodium falciparum [1] is 84.59%; in the test with Plasmodium berghei [4], 72%; in the test with Plasmodium berghei [5], 6.25%; in test [3], less than 5%. Further, the half-maximal inhibitory concentration (IC50) in the test with Plasmodium falciparum [2] worked out at 58 nM.

The compound `CC(C)CC(=O)N[C@H](C(=O)N[C@H](C(=O)N[C@@H](CC(C)C)[C@@H](O)CC(=O)N[C@@H](C)C(=O)N[C@@H](CC(C)C)[C@@H](O)CC(=O)O)C(C)C)C(C)C` [PEPSTATIN] yielded an Activity with Plasmodium falciparum [1] of 93.77%.

As for `COc1ccc(/C=C(\Cl)S(=O)(=O)c2ccccc2)cc1`, the Activity (in the test with Plasmodium falciparum [1]; in test [3]) was less than 5% throughout. Besides, inhibition with Plasmodium falciparum [2] was half-maximal at 470 nM (IC50).

These data come from ChEMBL document CHEMBL1137739, “Synthesis of chlorovinyl sulfones as structural analogs of chalcones and their antiplasmodial activities” (Eur J Med Chem, 2009).
